# Bioassay records as filed in PubChem.
# Calb FLC = C. albicans growth inhibition with fluconazole, primary screen, CaCi-2 strain, Alamar Blue fluorescence; C. albicans CaCi-2 (fluconazole-resistant clinical isolate) + fluconazole, 48 h; growth inhibition, % (test concentration not listed); 0.57% of 300,000 active;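 active = growth inhibition above about 58% in most replicates, limit read from the data, passing the limit was not always enough; inconclusive = exactly half the replicates above a set limit; inactive = most replicates below a set limit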;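 note: all wells also contain fluconazole at 8 µg/ml as a sub-toxic cotreatment; 0% = median of DMSO wells and 100% = median of geldanamycin control wells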
# IMP-1 inh = IMP-1 metallo-beta-lactamase inhibitors, primary screen, biochemical, epi-absorbance readout, Pseudomonas aeruginosa enzyme; metallo-beta-lactamase IMP-1 (Pseudomonas aeruginosa); purified IMP-1, nitrocefin hydrolysis, epi-absorbance fluorescence; inhibition, % at 5.6 µM; 0.45% of 290,000 active;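 active = inhibition above the mean plus 3 SD of all compounds in the same screening run, cut at about 4.5% in these data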;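 note: 0% = IMP-1 with DMSO and 100% = DMSO wells lacking enzyme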
#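 Test system: recombinant IMP-1 enzyme, purified / Medium: HEPES buffer pH 7.1 with ZnSO4 and Brij 35 / Doses: single dose, 5.6 µM / Times: 25 °C, 15 min preincubation, 25 min reaction / Detection: Epi-absorbance via hydrolysed-nitrocefin quenching of white-plate fluorescence, 480/530 nm, EDTA stop / Evaluation: percent inhibition from optical density relative to buffer-blank wells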
# VIM-2 inhibitor = VIM-2 metallo-beta-lactamase inhibitors, primary screen, biochemical, epi-absorbance readout, Pseudomonas aeruginosa enzyme | purified VIM-2, nitrocefin hydrolysis, epi-absorbance fluorescence | inhibition, % at 5.6 µM | 0.89% of 290,000 active;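 active = inhibition above the mean of all tested compounds plus 3 SD, cutoff set per screening run, cut at about 7.5% in these data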;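 note: red hydrolysis product quenches plate fluorescence so inhibitors raise well fluorescence; 0% = enzyme with DMSO and 100% = DMSO without enzyme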
# PHOSPHO1 block = PubChem AID 1565; recombinant PHOSPHO1, absorbance phosphatase assay; inhibition, % at 13.3 µM; 1.1% of 290,000 active; in the data active = inhibition above about 60%
# Target sequence (Q8TCT1 whole entry, looked up): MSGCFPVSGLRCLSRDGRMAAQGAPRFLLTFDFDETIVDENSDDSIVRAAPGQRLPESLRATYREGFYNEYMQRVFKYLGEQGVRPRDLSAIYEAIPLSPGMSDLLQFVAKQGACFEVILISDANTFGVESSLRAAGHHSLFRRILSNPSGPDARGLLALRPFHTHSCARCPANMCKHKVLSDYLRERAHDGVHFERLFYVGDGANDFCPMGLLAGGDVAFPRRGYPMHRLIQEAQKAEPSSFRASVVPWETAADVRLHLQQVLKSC
# ARFGAP1 inhibitor = inhibitors of rat ARFGAP1 GAP activity, primary screen, biochemical, fluorescence polarization, GDP tracer. ADP-ribosylation factor GTPase-activating protein 1 (Rattus norvegicus), Q62848. Arfgap1-stimulated ARF1 GTP hydrolysis, GDP FP detection. inhibition, % at 16.5 µM. 0.26% of 360,000 active;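 active = inhibition above a per-plate limit, mean inhibition of low control wells plus 3 SD, cut at about 25% in these data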;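 note: 0% = DMSO wells with enzyme and 100% = wells lacking Arfgap1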
# Target sequence (Q62848 1-136 limits assumed): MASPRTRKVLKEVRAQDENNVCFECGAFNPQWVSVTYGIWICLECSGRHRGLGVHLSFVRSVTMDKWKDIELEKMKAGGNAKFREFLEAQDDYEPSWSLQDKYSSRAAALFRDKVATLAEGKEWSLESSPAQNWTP
#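 Assay system: Rat Arfgap1 GAP domain (His6, aa 1-136), purified enzyme | Buffer or medium: HEPES 25 mM pH 7.5, NaCl 150 mM, MgCl2, DTT | Schedule: GTP hydrolysis reaction 2 h at 25 °C | Signal: FP of antibody-bound GDP Alexa 633 tracer, ex 620/em 688 nm | Measure: Percent inhibition of Arfgap1-stimulated GTP hydrolysis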
# ASAP1 GAP inh = inhibitors of human ASAP1 ArfGAP activity, primary screen, biochemical, fluorescence polarization | Arf-GAP with SH3 domain, ANK repeat and PH domain-containing protein 1 (Homo sapiens), … | ASAP1-stimulated ARF1 GTP hydrolysis, GDP FP detection | inhibition, % at 16.5 µM | 0.19% of 360,000 active | AID 624377, 2012; in the data active = inhibition above about 25%;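 note: 0% = vehicle with enzyme and substrate and 100% = no enzyme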
# Numbers without * were called inactive; ? = inconclusive; / = no result given. Compounds with a hit are over-represented: about 2.6% of the library has one in this group of screens.
SMILES,Calb FLC,IMP-1 inh,VIM-2 inhibitor,PHOSPHO1 block,ARFGAP1 inhibitor,ASAP1 GAP inh
O=c1[nH]c(CSc2nnc(-c3ccncc3)n2Cc2ccco2)nc2ccccc12,13,3,-3,29,8,2
CS(=O)(=O)N1N=C(c2cccs2)CC1c1ccccc1O (stereo unspecified),-8,1,-2,60*,-7,-6
CCOC(=O)C1CCN(C(=O)NS(=O)(=O)c2ccc(C)cc2)CC1,3,9.6*,0,-55,-4,3
O=C(CSc1ncn[nH]1)NCc1ccc(Cl)cc1,-2,-1,-1,35,-10,-1
CN1CCN(C(=O)c2sc(=S)n(-c3ccccc3)c2N)CC1,20,-1,-3,31,-1,-1
CCOC(=O)CSc1nnc2c3ccccc3n(C)c2n1,0,-3,4,24,-10,1
COc1ccc(NC(=O)C2CC(=O)n3cnnc3S2)cc1 (stereo unspecified),-3,-6,-2,104*,5,6
CCCCN1C(=O)C(CC(=O)NC(c2ccccc2)c2ccccc2)CC(C(=O)N2CCCCCC2)=C1C (stereo unspecified),/,/,/,/,-5,-4
CCCCN(C=O)c1c(CC)nc2c(OCc3ccc(Cl)cc3)cccn12,/,/,/,/,7,6
Cc1ccccc1NNC(=O)C(=O)NNc1ccccc1C,-15,-2,-3,68*,-13,-3
CC(=O)Nc1ncc(Cc2cccc(Cl)c2)s1,-7,-3,-3,60*,-3,15
c1ccc(Cc2nnc3n2N=C(c2ccccc2)CS3)cc1,-2,-2,1,17,2,8
COc1ccccc1Nc1nnc(C)c(=O)[nH]1,-8,0,-2,21,9,6
COc1ccc(CCN2CC(=O)N3CCc4ccc(N5CCOCC5)cc4C3CC2=O)cc1OC (stereo unspecified),/,/,/,/,-8,-2
O=C(Cn1cnc2c(nnn2-c2cccc(F)c2)c1=O)Nc1ccc2c(c1)OCCO2,-8,-2,0,38,2,1
O=C(CSC1=NS(=O)(=O)c2ccccc21)Nc1ccccc1,-3,-1,-4,88*,0,6
CCOc1ccc(Nc2nc(Cc3nnc(SCC(=O)NCC4CCCO4)n3C)cs2)cc1 (stereo unspecified),-3,-1,-2,62*,12,0
COc1cccc(F)c1C(C[N+](=O)[O-])c1c(N)n(C)c(=O)n(C)c1=O (stereo unspecified),101*,-4,-3,33,-4,-2
O=c1nc(N/N=C/c2ccccn2)cn[nH]1,106*,-1,-3,20,7,-7
Cc1ccccc1NC(=O)C1c2cccc[n+]2CC(=O)N1c1c(C)cccc1C (stereo unspecified),-12,14*,-1,95*,-1,-24
COc1cc2c(cc1/C=C/C(=O)O)OC(C)C2 (stereo unspecified),0,9.2*,4,37,3,-4
O=S1(=O)CC(O)C(NCc2ccco2)C1 (stereo unspecified),-4,-2,-2,1,1,-18
O=c1[nH]n2c(C(F)(F)F)cc(C3CC3)nc2c1N=Nc1ccccc1,88*,-2,-2,-17,16,-5
CCOC(=O)c1ccccc1OCc1cc(/C=N/NC(=O)c2cccnc2)ccc1OC,1,-2,-3,24,-9,3
CC(=O)O/N=C/c1c(N2CCOCC2)n(C)c2ccccc12,99*,0,-5,44,-5,2
CC(Oc1ccccc1)c1ccnc2nc(N3CCOCC3)nn12 (stereo unspecified),-18,2,4,60*,-9,-8
O=C(N[C@@H](Cc1cccnc1)C(=O)N1CCC[C@H]1C(=O)NCCc1ccccc1Cl)c1ccco1,/,/,/,/,2,5
CCOc1ccccc1NC(=O)CCS(=O)(=O)c1ccc(Br)cc1,3,18*,-4,11,15,7
COc1cc(-c2nn3c(COc4ccccc4)nnc3s2)cc(OC)c1OC,-21,-2,-3,74*,6,-2
